The results in this text go back to ChEMBL document CHEMBL3044690, “Synthesis and herbicidal activity of 2-cyano-3-(2-chlorothiazol-5-yl)methylaminoacrylates” (2004).

What all share (format): functional
Experiment [1] has as its system Brassica napus. In words: Postemergence herbicidal activity against Brassica napus (oilseed rape) under greenhouse condition at 187.5 g/ha applied after expansion of true leaf. In short, it runs like this:
(§1)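 Seeds sown in 6-cm-diameter boxes of artificial mixed soil. Boxes were kept under plastic film until emergence to hold moisture, and plants were grown in a greenhouse. Above-ground fresh weight was weighed 10 days after treatment. Control efficiency is reported as percent inhibition.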

For experiment [2], the system named is Brassica napus. As to the kind of experiment: Postemergence herbicidal activity against Brassica napus (oilseed rape) under greenhouse condition at 37.5 g/ha applied after expansion of true leaf. The gist of the method: as §1
Experiment [3] concerns Amaranthus retroflexus. In words: Post-emergence herbicidal activity against Amaranthus retroflexus under greenhouse condition at 1.5 kg/ha applied after expansion of true leaf. The gist of the method: as §1
Experiment [4] relates to Brassica napus. As to the kind of experiment: Postemergence herbicidal activity against Brassica napus (oilseed rape) under greenhouse condition at 1.5 kg/ha applied after expansion of true leaf. In short, it runs like this: as §1
Experiment [5] has as its system Medicago sativa. As to the kind of experiment: Preemergence herbicidal activity against Medicago sativa (alfalfa) under greenhouse condition at 1.5 kg/ha applied immediately after seed planting. The gist of the method:
as §1

Experiment [6] has as its system Amaranthus retroflexus. In words: (§2) Post-emergence herbicidal activity against Amaranthus retroflexus under greenhouse condition at […] applied after expansion of true leaf. In short, it runs like this:
as §1

Experiment [7] relates to Brassica napus. In words: Postemergence herbicidal activity against Brassica napus (oilseed rape) under greenhouse condition at 300 g/ha applied after expansion of true leaf. In short, it runs like this:
as §1

In experiment [8] the test system is Brassica napus. As to the kind of experiment: Postemergence herbicidal activity against Brassica napus (oilseed rape) under greenhouse condition at 375 g/ha applied after expansion of true leaf. The gist of the method:
as §1

For experiment [9], the system named is Amaranthus retroflexus. As to the kind of experiment: Pre-emergence herbicidal activity against Amaranthus retroflexus under greenhouse condition at 1.5 kg/ha applied immediately after seed planting. The gist of the method:
as §1

Experiment [10] relates to Brassica napus. In words: Postemergence herbicidal activity against Brassica napus (oilseed rape) under greenhouse condition at 18.75 g/ha applied after expansion of true leaf. In short, it runs like this:
as §1

The subject of experiment [11] is Brassica napus. As to the kind of experiment: Postemergence herbicidal activity against Brassica napus (oilseed rape) under greenhouse condition at 75 g/ha applied after expansion of true leaf. In short, it runs like this: as §1
The test system of experiment [12] is Amaranthus retroflexus. As to the kind of experiment: Post-emergence herbicidal activity against Amaranthus retroflexus under greenhouse condition at 750 g/ha applied after expansion of true leaf. The gist of the method:
as §1

The subject of experiment [13] is Brassica napus. In words: Postemergence herbicidal activity against Brassica napus (oilseed rape) under greenhouse condition at 150 g/ha applied after expansion of true leaf. The gist of the method:
as §1

Experiment [14] has as its system Amaranthus retroflexus. The description is as §2. In short, it runs like this:
as §1
This is another data set of the same source.

Experiment [15] has as its system Brassica napus. As to the kind of experiment: Preemergence herbicidal activity against Brassica napus (oilseed rape) under greenhouse condition at 1.5 kg/ha applied immediately after seed planting. In short, it runs like this: as §1
Experiment [16] deals with Medicago sativa. In words: Postemergence herbicidal activity against Medicago sativa (alfalfa) under greenhouse condition at 1.5 kg/ha applied after expansion of true leaf. The gist of the method:
as §1

Experiment [17] relates to Brassica napus. As to the kind of experiment: Postemergence herbicidal activity against Brassica napus (oilseed rape) under greenhouse condition at 750 g/ha applied after expansion of true leaf. In short, it runs like this: as §1

On to `CCOCCOC(=O)/C(C#N)=C(\NCc1cnc(Cl)s1)C(C)C`, for which the Activity was 100% in experiment [1]; 52% in experiment [2]; 96% in experiment [3]; 100% in experiment [4]; 16% in experiment [5]; 67% in [6]. For the same compound, the Activity in experiment [7] is 100%; in [8] it was 100%; in experiment [9] it was 54%; in [10] it was 15%; in experiment [11], 98%; in experiment [12], 100%. Further, the Activity worked out at 100% in experiment [13]; 81% in experiment [14]; 96% in experiment [15]; 19% in experiment [16]; 100% in [17].

On to `CCOCCOC(=O)/C(C#N)=C(\NCc1ccc(Cl)cc1)C(C)C`, for which the Activity in [3] came to 94%; in [4], 96%; in experiment [5], 0%; in [9], 52%; in experiment [15], 0%; in experiment [16] it was 28%.

For `COCCOC(=O)/C(C#N)=C(/C)NCc1cnc(Cl)s1`, the Activity is recorded as 81% in experiment [3]; 100% in experiment [4]; 0% in [5]; 45% in experiment [9]; 78% in experiment [15]; 26% in [16].

For the compound `CCOCCOC(=O)/C(C#N)=C(/C)NCc1cnc(Cl)s1`, the Activity in experiment [1] was found to be 39%; in experiment [3], 100%; in experiment [4], 95%; in experiment [5], 47%; in experiment [6] it was 73%; in experiment [8] it was 59%. Besides, the Activity in experiment [9] is reported as 87%; in experiment [12] it was 98%; in [14] it was 78%; in experiment [15], 93%; in experiment [16] it was 94%; in experiment [17] it was 96%.

For `CCOCCOC(=O)/C(C#N)=C(/CC)NCc1cnc(Cl)s1`, the Activity in experiment [1] was 29%; in experiment [3], 83%; in experiment [4] it was 100%; in [5], 46%; in experiment [6], 42%; in experiment [8], 60%. Besides, the Activity in experiment [9] is listed as 70%; in experiment [12] it was 57%; in experiment [14] it was 50%; in experiment [15], 91%; in [16], 70%; in [17], 69%.

Regarding `CCOCCOC(=O)/C(C#N)=C(\NCc1cnc(Cl)s1)SC`, the Activity in [1] is 48%; in experiment [3], 78%; in experiment [4], 100%; in [5], 28%; in experiment [6], 41%; in experiment [8] it was 57%. For the same compound, the Activity in [9] stood at 76%; in experiment [12], 91%; in [14], 48%; in experiment [15], 40%; in [16], 49%; in [17], 100%.
